Measured values from ChEMBL document CHEMBL1139423, “Stress-driven discovery of metabolites from the phytopathogenic fungus Leptosphaeria maculans: structure and activity of leptomaculins A-E” (2008).
The source made the active and inactive calls.

Columns and labels:
Brassica napus [1] = assay: Stress inducing elicitor activity in Brassica napus cv. Wester; type: functional, organism-based
Procedure, shortened: (§1)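 Test solutions applied to leaves of whole plants. Plants were grown in a growth chamber at 24 ± 2 °C on a 16 h light / 8 h dark cycle. Treated plants were incubated in a growth cabinet. Control leaves received MeOH/H2O (1:1). Elicitation was scored by HPLC-DAD of leaf extracts as phytoalexins absent from control plants. Assays were run in triplicate, at least twice.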

Brassica juncea [2] = assay: Induction necrosis on leaves of Brassica juncea cv. Cutlass at 0.5 mM; type: functional, organism-based
Brassica napus [3] = assay: Induction necrosis on leaves of Brassica napus cv. Wester at 0.5 mM; type: functional, organism-based
Brassica juncea [4] = assay: Stress inducing elicitor activity in Brassica juncea cv. Cutlass; type: functional, organism-based; procedure, shortened: as §1
Brassica juncea [5] = assay: Stress inducing elicitor activity in Brassica juncea cv. Cutlass assessed as induction of spirobrassinin production at 0.5 mM; type: functional, organism-based
Procedure, shortened: (§2)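 Test solutions applied to leaves of whole plants (B. juncea cv. Cutlass, B. napus cv. Westar) grown in a growth chamber at 24 ± 2 °C with 16 h light / 8 h dark; plants then incubated in a growth cabinet. Leaf extracts analysed by HPLC-DAD for phytoalexins and indolyl stress metabolites against controls treated with MeOH/H2O (1:1). Run in triplicate, at least twice.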

Brassica juncea [6] = assay: Stress inducing elicitor activity in Brassica juncea cv. Cutlass assessed as induction of rutalexin production at 0.5 mM; type: functional, organism-based; procedure, shortened: as §2
Brassica juncea [7] = assay: Stress inducing elicitor activity in Brassica juncea cv. Cutlass assessed as induction of cyclobrassinin production at 0.5 mM; type: functional, organism-based; procedure, shortened: as §2
Brassica juncea [8] = assay: Stress inducing elicitor activity in Brassica juncea cv. Cutlass assessed as induction of spirobrassinin production at 1 mM; type: functional, organism-based; procedure, shortened: as §2
Brassica juncea [9] = assay: Stress inducing elicitor activity in Brassica juncea cv. Cutlass assessed as induction of brassilexin production at 0.5 mM; type: functional, organism-based; procedure, shortened: as §2
Brassica juncea [10] = assay: Stress inducing elicitor activity in Brassica juncea cv. Cutlass assessed as induction of cyclobrassinin production at 1 mM; type: functional, organism-based; procedure, shortened: as §2
Brassica juncea [11] = assay: Stress inducing elicitor activity in Brassica juncea cv. Cutlass assessed as increase in indolyl-3-acetonitrile levels relative to control; type: functional; procedure, shortened: as §2
Brassica juncea [12] = assay: Stress inducing elicitor activity in Brassica juncea cv. Cutlass assessed as induction of brassilexin production at 1 mM; type: functional, organism-based; procedure, shortened: as §2
Brassica napus [13] = assay: Stress inducing elicitor activity in Brassica napus cv. Wester assessed as increase in 1-methoxyindolyl-3-acetonitrile levels relative to control; type: functional; procedure, shortened: as §2
Brassica juncea [14] = assay: Stress inducing elicitor activity in Brassica juncea cv. Cutlass assessed as increase in 1-methoxyindolyl-3-acetonitrile levels relative to control; type: functional; procedure, shortened: as §2
Brassica napus [15] = assay: Stress inducing elicitor activity in Brassica napus cv. Wester assessed as induction of spirobrassinin production at 0.5 mM; type: functional, organism-based; procedure, shortened: as §2
Brassica napus [16] = assay: Stress inducing elicitor activity in Brassica napus cv. Wester assessed as increase in indolyl-3-acetonitrile levels relative to control; type: functional; procedure, shortened: as §2
Brassica napus [17] = assay: Stress inducing elicitor activity in Brassica napus cv. Wester assessed as induction of spirobrassinin production at 1 mM; type: functional, organism-based; procedure, shortened: as §2
Brassica juncea [18] = assay: Stress inducing elicitor activity in Brassica juncea cv. Cutlass assessed as induction of rutalexin production at 1 mM; type: functional, organism-based; procedure, shortened: as §2
Brassica juncea [19] = assay: Stress inducing elicitor activity in Brassica juncea cv. Cutlass as induction of spirobrassinin production at 1 mM; type: functional, organism-based; procedure, shortened: as §1
Brassica juncea [20] = assay: Stress inducing elicitor activity in Brassica juncea cv. Cutlass assessed as induction of phytoalexins production; type: functional, organism-based; procedure, shortened: as §1
Brassica napus [21] = assay: Stress inducing elicitor activity in Brassica napus cv. Wester assessed as induction of phytoalexins production; type: functional, organism-based; procedure, shortened: as §1

CC(=O)O[C@H]1[C@]2(O)C[C@]34S[C@](CO)(C(=O)N3[C@@H]2C[C@]12O[C@H](C)C(C)(C)C2=O)N(C)C4=O
inactive: Activity (Brassica napus [1]) | Activity (Brassica juncea [4])
active: Activity (Brassica juncea [2]) | Activity (Brassica napus [3])

CC(=O)O[C@H]1[C@]2(O)C[C@]34SS[C@](CO)(C(=O)N3[C@@H]2C[C@]12O[C@H](C)C(C)(C)C2=O)N(C)C4=O [SIRODESMIN PL]
8: fold change (FC) (Brassica juncea [11]) | fold change (FC) (Brassica napus [13]) | fold change (FC) (Brassica juncea [14]) | fold change (FC) (Brassica napus [16])
active: Activity (Brassica juncea [5]) | Activity (Brassica juncea [6]) | Activity (Brassica juncea [7]) | Activity (Brassica juncea [8]) | Activity (Brassica juncea [9]) | Activity (Brassica juncea [10]) | Activity (Brassica juncea [2]) | Activity (Brassica napus [3]) | Activity (Brassica juncea [12]) | Activity (Brassica napus [15]) | Activity (Brassica napus [17]) | Activity (Brassica juncea [18])

CC(=O)O[C@H]1[C@]2(O)C[C@]34SSS[C@](CO)(C(=O)N3[C@@H]2C[C@]12O[C@H](C)C(C)(C)C2=O)N(C)C4=O
inactive: Activity (Brassica napus [1]) | Activity (Brassica juncea [4])

CC(=O)O[C@H]1[C@]2(O)C[C@]34SSSS[C@](CO)(C(=O)N3[C@@H]2C[C@]12O[C@H](C)C(C)(C)C2=O)N(C)C4=O
inactive: Activity (Brassica napus [1]) | Activity (Brassica juncea [4])

C[C@H]1O[C@]2(C[C@H]3N4C(=O)[C@@]5(CO)SS[C@]4(C[C@@]3(O)[C@@H]2O)C(=O)N5C)C(=O)C1(C)C [DEACETYLSIRODESMIN PL]
active: Activity (Brassica juncea [2]) | Activity (Brassica juncea [19]) | Activity (Brassica napus [3]) | Activity (Brassica napus [17])
8: fold change (FC) (Brassica juncea [11]) | fold change (FC) (Brassica napus [13]) | fold change (FC) (Brassica juncea [14]) | fold change (FC) (Brassica napus [16])

CC(C)=CCOc1ccc(C[C@@H]2NC(=O)[C@H](CO)NC2=O)cc1
inactive: Activity (Brassica juncea [20]) | Activity (Brassica napus [21])

C/C=C1/NC(=O)[C@H](C(C)C)NC(=O)[C@@H](CC(C)C)NC(=O)[C@H](CC(C)C)OC(=O)[C@H](Cc2ccccc2)OC1=O
inactive: Activity (Brassica juncea [20]) | Activity (Brassica napus [21])
